Results: ChEMBL document CHEMBL3612019, “Revisiting 1,3,4-Oxadiazol-2-ones: Utilization in the Development of ABHD6 Inhibitors” (Bioorg Med Chem, 2015)
Activity calls are given as the source filed them. The calls are words filed in the database; no cut-off is given here.

Key:
[1] = target: T1, Fatty-acid amide hydrolase 1 (Homo sapiens) (UniProt O00519); test: Inhibition of human FAAH expressed in COS7 cell membranes at 10 uM pre-incubated for 10 mins before [3H]-AEA substrate addition by liquid scintillation counting; conditions: COS-7
T1 sequence (whole entry): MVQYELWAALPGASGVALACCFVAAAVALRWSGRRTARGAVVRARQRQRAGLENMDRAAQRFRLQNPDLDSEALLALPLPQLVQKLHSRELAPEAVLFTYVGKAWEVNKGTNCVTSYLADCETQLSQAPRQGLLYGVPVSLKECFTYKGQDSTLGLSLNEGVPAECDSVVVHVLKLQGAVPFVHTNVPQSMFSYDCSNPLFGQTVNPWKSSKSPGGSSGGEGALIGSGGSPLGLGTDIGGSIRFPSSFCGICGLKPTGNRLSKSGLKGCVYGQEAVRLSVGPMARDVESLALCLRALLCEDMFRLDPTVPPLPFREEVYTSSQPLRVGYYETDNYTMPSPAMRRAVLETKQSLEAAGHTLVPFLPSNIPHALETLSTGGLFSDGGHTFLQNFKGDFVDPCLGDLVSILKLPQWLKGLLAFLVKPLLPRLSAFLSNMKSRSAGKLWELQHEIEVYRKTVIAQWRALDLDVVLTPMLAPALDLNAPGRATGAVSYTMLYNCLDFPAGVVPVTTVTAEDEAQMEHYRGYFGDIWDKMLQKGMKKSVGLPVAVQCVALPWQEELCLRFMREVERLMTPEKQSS

[2] = target: T2, Monoacylglycerol lipase ABHD6 (Homo sapiens, UniProt Q9BV23); test: Inhibition of human ABHD6 expressed in HEK293 cells assessed as reduction in glycerol production from 1-AG hydrolysis pre-incubated for 30 mins before 1-AG substrate addition and measured 90 mins post substrate addition by fluorescence method; assay type: cell-based
T2 sequence (Q9BV23 whole entry): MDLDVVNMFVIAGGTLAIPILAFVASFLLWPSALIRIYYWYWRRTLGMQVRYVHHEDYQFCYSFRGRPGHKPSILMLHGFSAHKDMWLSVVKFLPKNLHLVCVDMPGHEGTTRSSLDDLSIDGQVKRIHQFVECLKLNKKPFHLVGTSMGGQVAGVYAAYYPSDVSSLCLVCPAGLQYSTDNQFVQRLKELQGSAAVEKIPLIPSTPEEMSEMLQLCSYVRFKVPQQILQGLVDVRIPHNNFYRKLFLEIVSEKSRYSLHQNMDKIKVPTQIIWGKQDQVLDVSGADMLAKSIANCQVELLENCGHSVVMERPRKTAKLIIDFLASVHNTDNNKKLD
Procedure, shortened: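 hABHD6-HEK293 lysates pretreated 30 min with DMSO or inhibitor, then given 1-AG (12.5 µM final). Glycerol release was followed kinetically by fluorescence (emission 590 nm). Blanks without lysate were subtracted. IC50 was taken at the 90 min time point by nonlinear fitting of dose–response curves.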

[3] = target: T3, Monoglyceride lipase (Mus musculus) (UniProt O35678); test: Inhibition of MAGL in mouse whole brain membranes at 10 uM incubated for 1 hr by TAMRA-FP probe based competitive activity-based protein profiling assay; assay type: cell membranes; conditions: Membrane
T3 sequence (whole entry): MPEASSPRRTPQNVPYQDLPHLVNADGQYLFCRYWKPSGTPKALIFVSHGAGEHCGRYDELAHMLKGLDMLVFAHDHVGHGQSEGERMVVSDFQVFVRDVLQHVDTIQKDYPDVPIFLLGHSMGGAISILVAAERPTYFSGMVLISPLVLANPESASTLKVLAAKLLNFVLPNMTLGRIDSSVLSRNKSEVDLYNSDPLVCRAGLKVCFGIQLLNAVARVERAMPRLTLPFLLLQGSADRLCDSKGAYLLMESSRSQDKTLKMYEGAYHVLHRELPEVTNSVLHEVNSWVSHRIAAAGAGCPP
Procedure, shortened: (§1)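 Competitive ABPP on mouse brain membranes (100 µg) treated 1 h with DMSO or inhibitor. TAMRA-FP labelling then ran 1 h at RT (final probe 2 µM). Reaction was quenched with gel loading buffer and proteins resolved by 10% SDS–PAGE for fluorescent band read-out. WWL70 located the ABHD6 band. Gels are representative of two experiments.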

[4] = target: T4, Lysophosphatidylserine lipase ABHD12 (Mus musculus) (UniProt Q99LR1); test: Inhibition of ABHD12 in mouse whole brain membranes at 10 uM incubated for 1 hr by TAMRA-FP probe based competitive activity-based protein profiling assay; assay type: cell membranes; conditions: Membrane; procedure, shortened: as §1
T4 sequence (whole entry): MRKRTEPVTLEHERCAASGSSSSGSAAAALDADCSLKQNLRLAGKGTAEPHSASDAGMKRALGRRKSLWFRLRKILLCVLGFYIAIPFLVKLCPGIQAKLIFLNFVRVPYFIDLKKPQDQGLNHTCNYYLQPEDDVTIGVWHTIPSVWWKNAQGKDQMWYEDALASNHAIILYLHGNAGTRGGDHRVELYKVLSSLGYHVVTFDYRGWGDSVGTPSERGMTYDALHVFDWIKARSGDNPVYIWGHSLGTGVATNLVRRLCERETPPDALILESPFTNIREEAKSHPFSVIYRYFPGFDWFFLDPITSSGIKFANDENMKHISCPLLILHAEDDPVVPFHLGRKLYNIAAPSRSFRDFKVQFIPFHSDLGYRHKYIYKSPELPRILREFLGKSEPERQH

[5] = target: T5, Lysophosphatidylserine lipase ABHD12 (Homo sapiens) (UniProt Q8N2K0); test: Inhibition of human ABHD12 expressed in HEK293 cells assessed as remaining enzyme activity at 1 uM pre-incubated for 10 mins before 2-AG substrate addition by HPLC method; assay type: cell-based
T5 sequence (whole entry): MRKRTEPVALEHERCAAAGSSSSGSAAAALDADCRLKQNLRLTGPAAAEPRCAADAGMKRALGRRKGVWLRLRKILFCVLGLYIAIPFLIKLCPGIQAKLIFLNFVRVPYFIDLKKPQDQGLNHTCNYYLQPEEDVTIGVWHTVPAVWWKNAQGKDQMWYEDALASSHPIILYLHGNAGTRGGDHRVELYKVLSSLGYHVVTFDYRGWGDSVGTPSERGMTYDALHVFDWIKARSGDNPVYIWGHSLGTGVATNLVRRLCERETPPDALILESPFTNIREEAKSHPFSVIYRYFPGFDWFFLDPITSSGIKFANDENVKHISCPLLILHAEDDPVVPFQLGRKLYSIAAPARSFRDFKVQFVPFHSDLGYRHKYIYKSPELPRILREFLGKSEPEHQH

| Structure (SMILES) | inhibition [1] | IC50 [2] | inhibition [3] | inhibition [4] | inhibition [5] |
| --- | --- | --- | --- | --- | --- |
| COc1nn(Cc2cccc(N)c2)c(=O)o1 | 18% | 216 nM | inactive | inactive | inactive |
| Nc1cccc(Cn2nc(Oc3ccccc3)oc2=O)c1 | 25% | 73 nM | Active | Active | inactive |
